Sampled rows, rich in hits. Any-hit rate of the full collection: about 2.3%.
TRPC6 inhibitor: inhibitors of mouse TRPC6 channel. HEK293-TRPC6, membrane potential dye, ACh-evoked depolarization; stronger effect = lower value. B-score at 10 µM. 310,000 compounds, 1.1% hits;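 active means B-score under library mean minus 3 SD, initial fluorescence not abnormally high, positive integrated signal ratio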;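 further: B-score derived from integrated fluorescence ratio over the kinetic read; more negative B-score means stronger inhibition of depolarization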
TRPC4 act: opens the mouse TRPC4 cation channel | Q9QUQ5 | HEK293 TRPC4beta/mu-opioid, Fluo4 calcium fluorescence; stronger effect = higher value | B-score at 10 µM | 310,000 compounds, 0.49% hits | AID 2237;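 active means B-score above 5 SD of library B-scores, and initial fluorescence ratio not above library mean plus 5 SD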;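 further: positive B-score marks a calcium rise read as TRPC4 activation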
Target sequence (Q9QUQ5 whole entry, looked up): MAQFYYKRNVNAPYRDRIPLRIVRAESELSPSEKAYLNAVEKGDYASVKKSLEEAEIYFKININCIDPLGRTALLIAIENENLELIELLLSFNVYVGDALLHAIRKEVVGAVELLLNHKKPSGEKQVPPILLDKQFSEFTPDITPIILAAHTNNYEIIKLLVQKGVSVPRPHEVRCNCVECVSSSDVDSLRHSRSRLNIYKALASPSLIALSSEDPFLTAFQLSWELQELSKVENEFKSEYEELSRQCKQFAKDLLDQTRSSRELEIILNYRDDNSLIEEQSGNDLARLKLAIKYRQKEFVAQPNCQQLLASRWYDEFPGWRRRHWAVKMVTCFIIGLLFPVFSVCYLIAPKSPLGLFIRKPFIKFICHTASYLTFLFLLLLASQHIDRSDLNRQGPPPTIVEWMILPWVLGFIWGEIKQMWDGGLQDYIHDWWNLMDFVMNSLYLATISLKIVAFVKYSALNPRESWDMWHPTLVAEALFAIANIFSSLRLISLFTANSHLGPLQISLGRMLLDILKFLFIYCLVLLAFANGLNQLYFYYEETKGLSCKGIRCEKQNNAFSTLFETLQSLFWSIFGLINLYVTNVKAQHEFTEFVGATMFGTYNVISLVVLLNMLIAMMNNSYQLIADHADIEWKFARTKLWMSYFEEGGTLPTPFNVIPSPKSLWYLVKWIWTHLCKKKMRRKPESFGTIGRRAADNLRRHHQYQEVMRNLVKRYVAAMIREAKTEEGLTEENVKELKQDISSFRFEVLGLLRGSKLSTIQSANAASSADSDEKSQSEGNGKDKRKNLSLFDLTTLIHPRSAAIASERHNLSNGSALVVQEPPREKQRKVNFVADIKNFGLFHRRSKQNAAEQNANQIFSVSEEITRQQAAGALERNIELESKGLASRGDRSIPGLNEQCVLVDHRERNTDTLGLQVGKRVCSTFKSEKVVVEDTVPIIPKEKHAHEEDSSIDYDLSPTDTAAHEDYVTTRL
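Material: HEK293 stable line with TRPC4beta plus mu-opioid receptor; technique: Fluo4 calcium-sensitive dye fluorescence, kinetic, 1 Hz baseline; timing: Fluo4 dye loading 45 min at room temperature, 110 s recording; controls: assay buffer as low control, maximal DAMGO as high control; read-out: integrated baseline-normalised fluorescence ratio, converted to per-well B score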
TRPC4 PAM: TRPC4 (mouse) allosteric potentiation; B-score at 10 µM; 310,000 compounds, 0.42% hits; HEK293 TRPC4beta/mu-opioid, DAMGO EC20, Fluo-4 Ca2+ flux; stronger effect = higher value; Q9QUQ5;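 active means B-score of calcium response area above 5 SD of library B-scores, with initial fluorescence ratio within 5 SD of library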
TRPC4 inh: blocks the mouse TRPC4 cation channel. Q9QUQ5. HEK293 TRPC4beta/mu-opioid, DAMGO-evoked Fluo4 calcium flux; stronger effect = lower value. B-score at 10 µM. 300,000 compounds, 0.39% hits. AID 2247;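 active means B-score over 3 SD under the library average, no early fluorescence shift, positive overall ratio signal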
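Assay system: HEK293 cells with stable TRPC4beta plus mu-opioid receptor expression. Dosing: single dose. Measured by: Fluo4 Ca2+ flux fluorescence. Also added: DAMGO in two steps, submaximal then maximal. Read-out: B score from integrated Fluo4 fluorescence ratio.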
TRPC6 act: activates the mouse TRPC6 cation channel; Q61143; HEK293-TRPC6 membrane potential dye fluorescence; stronger effect = higher value; 310,000 compounds, 0.13% hits; B-score at 10 µM;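 active means B-score of the integrated fluorescence ratio above library mean plus 3 SD, and starting fluorescence ratio within library mean plus 5 SD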;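 further: higher score means more depolarization so channel activation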
Numbers stand for hits; 0 = inactive.

SMILES	TRPC6 inhibitor	TRPC4 act	TRPC4 PAM	TRPC4 inh	TRPC6 act
COc1ccc(NC(=S)NN2C(C)CCCC2C)cc1 (stereo not drawn)	0	0	0	0	0
c1ccc2[nH]c(CCCCc3nc4ccccc4[nH]3)nc2c1	0	0	0	-6	0
CCc1ccc(C(=O)c2cnc3ccc(OC)cc3c2N2CCN(CC)CC2)cc1	0	230	0	0	0
C/C(=N\OC(=O)c1c(-c2ccccc2Cl)noc1C)c1nccs1	0	0	0	0	0
Fc1ccc(-c2cc(C(F)(F)C(F)F)[nH]n2)cc1	0	71	0	0	0
Cc1ccc(OCC(=O)NNC(=S)NC(=O)C(C)(C)C)c(Br)c1	0	235	0	0	0
COc1ccc(C(O)(C2CCCCC2)C(CN2CCOCC2)c2ccccc2)cc1 (stereo not drawn)	0	0	14	0	0
OC(COc1ccccc1)CN1C2=NCCCN2c2ccccc21 (stereo not drawn)	0	0	0	-5	0
Cc1cc(C)n(C(=O)CNC(=O)c2ccccc2F)n1	0	0	0	0	0
CCN1CCN(c2ccc(S(=O)(=O)N3CCCCC3)cc2NC(=O)c2cc3ccccc3o2)CC1	0	0	18	0	0
Cc1ccccc1-n1c(C)nc2ccccc21	0	0	0	0	0
Cc1ccc(Nc2ncc3c(n2)CC(C)(C)CC3=O)cc1	0	0	18	0	0
COC(=O)NNC(=O)C1CCC(C(=O)NNC(=O)OC)CC1 (stereo not drawn)	0	0	0	0	0
CCc1ccccc1NC(=S)Nn1cnnc1	0	0	0	0	0
O=C(c1cccnc1)c1ncc(C(F)(F)F)cc1Cl	0	0	0	0	0
O=C(C[n+]1cccc(CNC(=O)c2ccc(OC(F)F)cc2)c1)Nc1ccccc1Cl	0	0	0	0	0
Cc1ccc(CN2CCN(Cc3c(C)nn(-c4ccc(F)cc4)c3C)CC2CCO)o1 (stereo not drawn)	0	0	0	0	0
Cc1cc2cc(C#N)c(NCCNC(=S)NCCCN3CCOCC3)nc2cc1C	0	0	0	-6	0
O=[N+]([O-])c1ccc(S(=O)(=O)Nc2nc3ccccc3nc2Nc2ccccc2)cc1	0	0	0	0	0
Cc1nn(C(=O)c2cccnc2)c(C)c1Sc1ccccc1	0	0	0	-6	0
CC(=O)Nc1ccc(S(=O)(=O)Nc2nc3ccccc3nc2N2CCCCCC2)cc1	0	0	12	0	0
Cc1cc(-c2ccc(C)c(S(=O)(=O)N3CCN(c4ccccn4)CC3)c2)on1	0	0	40	0	0
CN(CCc1ccccn1)C(=O)Nc1ccc(F)cc1	0	63	0	0	0
CCCc1c(O)nc(SCC(=O)N2CCCCC2)[nH]c1=O	0	0	0	0	0
COC(=O)c1ccccc1NC(=O)Cn1c(=O)n(CCC(=O)NC2CCN(Cc3ccccc3)CC2)c(=O)c2ccccc21	0	0	0	0	0
SMILES	TRPC6 inhibitor	TRPC4 act	TRPC4 PAM	TRPC4 inh	TRPC6 act
CCOc1ccc(CCNC(=O)COc2cccc(-n3cnnn3)c2)cc1OCC	0	0	0	0	0
CCOC(=O)N1CCC(NC(=O)CS(=O)Cc2nc(-c3ccccc3C)oc2C)CC1 (stereo not drawn)	0	0	13	0	0
S=c1[nH]nc(-c2ccccc2)n1Cc1ccccc1	0	0	0	0	0
Clc1ccccc1OCCCCN1CCNCC1	0	0	12	0	0
CC1OC(OC2C(OC3C(O[C@H]4CC[C@]5(C)C6C=C[C@]78OC[C@@]9(CC[C@@H](C)[C@H](C)C97)[C@H](O)C[C@@]8(C)[C@]6(C)CC[C@H]5C4(C)C)OC(C)C(O)C3O)OC(CO)C(O)C2O)C(O)C(O)C1O (stereo partly drawn)	-5.07	376	17	0	0
Nn1c(SCC(=O)Nc2ccc(S(N)(=O)=O)cc2)nnc1C(F)(F)F	0	0	0	0	0
CCn1c(=O)cc(OCC(=O)N2CCN(c3cccc(C(F)(F)F)c3)CC2)c2ccccc21	0	0	11	0	0
Cc1cccn2c(=O)c3cc(C(=O)NCC4CCCO4)c(=N)n(CCN4CCOCC4)c3nc12 (stereo not drawn)	0	0	0	0	0
COCCn1nnnc1C(c1cc2ccc(OC)cc2[nH]c1=O)N1CCN(C2CCCCC2)CC1 (stereo not drawn)	0	136	0	0	0
COc1ccc(C(CNC(=O)C2CC2)N(C)C)cc1 (stereo not drawn)	0	0	0	0	0
CCOc1cc(/C=C2\CN(CC)C/C(=C\c3ccc(O)c(OCC)c3)C2=O)ccc1O	0	0	17	0	0
COc1cc2c(cc1NC(=O)Nc1ccc(C)cc1)oc1ccccc12	0	0	0	0	0
Cc1onc(-c2ccccc2)c1C(=O)N1CCCC(C(F)(F)F)C1 (stereo not drawn)	0	0	0	0	0
CC(COc1ccccc1)N1CCC(CO)(Cc2ccccc2)CC1 (stereo not drawn)	0	0	0	-9	0
CCN(CC)S(=O)(=O)c1ccc2c(c1)N(CC(=O)NCc1ccccn1)C(=O)CO2	0	0	0	0	0
Cc1ccc(NC2CCCN(C(=O)c3cnc4ccccn4c3=O)C2)cc1C (stereo not drawn)	0	0	0	0	0
CCOc1cc(/C=C(\C#N)C(=O)Nc2cccc(C(=O)O)c2)ccc1OCc1ccccc1Cl	0	0	0	0	0
CC(C)OP(=O)(OC(C)C)C1(NS(=O)(=O)c2ccc(Cl)cc2)C=C(Cl)C(=O)C(Cl)=C1	0	0	0	0	0
C=CCn1c(SCCN2CCCCC2)nc2c1c(=O)[nH]c(=O)n2C	0	0	40	0	0
OC(CNC1CCCc2ccccc21)COc1c(Cl)cccc1Cl (stereo not drawn)	0	44	0	-5	0
C=CCc1cc(Cl)ccc1OCCCNCCO	0	0	14	0	0
CCOc1cccc(CN2CCCC(CCC(=O)NCc3ccccc3F)C2)c1O (stereo not drawn)	0	56	0	0	0
Cc1ccc(NS(=O)(=O)c2cc(C(=O)NCc3ccccn3)ccc2Cl)cc1C	0	0	11	0	0
Cc1ccc(C(=O)NCc2ccccn2)cc1Cl	0	0	10	0	0
C=CCN1CCN(C(c2cccc(OC)c2OC)c2nnnn2CCC(C)C)CC1 (stereo not drawn)	0	0	0	-7	0
SMILES	TRPC6 inhibitor	TRPC4 act	TRPC4 PAM	TRPC4 inh	TRPC6 act
CN(CCC(=O)Nc1ccc(Cl)cc1)Cc1ccccc1	0	126	0	0	0
Nc1ccc(Oc2ccccc2-c2ccccc2)cc1	0	0	14	0	0
COc1ccc(N2CCN(C(=O)CN3CCN(c4nc(-c5ccc(F)cc5)cs4)CC3)CC2)cc1	0	0	0	0	0
CCN(CC(=O)Nc1ccc(NC(C)=O)cc1)C(=O)CN1C(=O)NC2(CCCC2)C1=O	0	0	0	0	0
O=C(NCc1nnnn1-c1ccc(F)c(F)c1)c1ccc2c(c1)OCO2	0	0	0	0	0
O=C(CSc1nncc(=O)[nH]1)Nc1cccc([N+](=O)[O-])c1	0	0	0	0	0
Cc1ccc(NC(=O)c2cc(N3C(=O)C=CC3=O)ccc2N2CCOCC2)cc1	0	0	0	-6	0
COc1ccccc1N1CCN(C(=O)c2sc3ncnc(N4CCN(c5ccccn5)CC4)c3c2C)CC1	0	0	0	0	0
CCCn1c(=O)c2sccc2n2c(CCCC(=O)NC3CCN(Cc4ccccc4)CC3)nnc12	0	0	16	0	0
NC(=O)COC(=O)c1ccccc1Oc1ccccc1	0	0	0	0	0

Source: PubChem (Johns Hopkins Ion Channel Center)
